# Reference: PMC7591087 (Drug Design, Development and Therapy, 2020)
# Read-outs that look alike come from different tables or passages of the source.
# Assays:
# [1] = repeated once-daily administrations in healthy subjects, NCT00961025; cited from earlier work
# [2] = Steady-state pharmacokinetics; assay type: in vivo; settings: human, plasma, oral
# Outline: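 Crossover design in healthy males: 5 mg, 30 mg, or both test compounds orally once daily for 7 days, fasted, with 7-day washouts. A validated LC-MS/MS assay measured parent drugs and metabolites, and steady-state Tmax was taken directly from observed data. Analysis covered 34 completers.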
# [3] = Safety and tolerability assessment; assay type: in vivo, human
# Outline: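 Healthy males in a randomized, open-label, six-sequence, three-period crossover took one test compound at 5 mg, another at 30 mg, or both together, orally once daily for 7 days with 150 mL water while fasted, with 7-day washouts. Investigators monitored vital signs, physical exam, clinical labs, 12-lead ECG and adverse events, coding events with MedDRA 19.0. Analysis covered 35 subjects dosed at least once.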
# CYP enzymes = settings: in vitro studies; cited from earlier work
# CYP enzyme = settings: in vivo; cited from earlier work
# [4] = once-daily oral administration; cited from earlier work
# [5] = number of subjects who reported ADRs (the number of ADRs), N=35
SMILES,terminal half-life (t1/2) [1],time to reach a maximum plasma concentration (Tmax) [1],Tmax ([2]; 5 mg),"ADR: Diarrhoea [3, 5]","ADR: Dyspepsia [3, 5]","ADR: Headache [3, 5]","ADR: Lip blister [3, 5]","ADR: Muscle twitching [3, 5]","ADR: Musculoskeletal stiffness [3, 5]","ADR: Oropharyngeal swelling [3, 5]","ADR: Vomiting [3, 5]",induction or inhibition of CYP enzymes (CYP enzymes),CYP enzyme induction or inhibition (CYP enzyme),Tmax [2],Tmax ([2]; 30 mg),"number of AEs reported ([3]; all adverse events after each treatment, 35 subjects)","ADR: Amylase increased [3, 5]",Tmax [4]
CC(C)(C)OC[C@@H]1C(=O)NCCN1C(=O)C[C@H](N)Cc1cc(F)c(F)cc1F [Evogliptin],33 to 39 h,4 to 5 h,4.5 h,1 (1),1 (1),1 (1),1 (1),1 (1),1 (1),1 (1),1 (1),does not induce or inhibit CYP enzymes,,,,,,
CCc1ccc(CCOc2ccc(CC3SC(=O)NC3=O)cc2)nc1 (stereo not drawn) [Pioglitazone],,,,,,,,,,,,,No clinically significant CYP enzyme induction or inhibition,3 h,2 h,3 AEs,1 (1),about 2 hours
